The text below walks through data of ChEMBL document CHEMBL4024746, “Nonpyrogenic Molecular Adjuvants Based on norAbu-Muramyldipeptide and norAbu-Glucosaminyl Muramyldipeptide: Synthesis, Molecular Mechanisms of Action, and Biological Activities in Vitro and in Vivo” (J Med Chem, 2017).

Activity calls are given as the source filed them. The rule behind the calls is not given here.

In series [1] the test system is Oryctolagus cuniculus. In words: Pyrogenic activity in Chinchilla rabbit assessed as change in maximum body temperature at 100 nmol/kg, iv using micellar foemulation measured at 30 mins time intervals. The class given is toxicity, organism-based. Conditions: in vivo, 0.5 h. The procedure, abridged:
(§1)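 Standard rabbit pyrogenicity test, three animals per group, iv or modified sc application of free (micellar) or liposomal formulations. Maximum temperature rise (+ΔTmax) summed per group; sum below 1.1 °C classed as nonpyrogenic. Temperature followed a further 24 h for delayed pyrogenicity.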

Series [2] relates to Oryctolagus cuniculus. In words: Toxicity in Chinchilla rabbit assessed as weight loss at 100 nmol/kg, iv using micellar formulation measured up to 2 months post dose. The class given is organism-based. Conditions: in vivo.
The subject of series [3] is Oryctolagus cuniculus. In words: Toxicity in Chinchilla rabbit assessed as skin irritation at 100 nmol/kg, iv using micellar formulation measured up to 2 months post dose. The conditions noted are these: in vivo. The class given is organism-based.
For series [4], the target named is Nucleotide-binding oligomerization domain-containing protein 2 (Homo sapiens) (UniProt Q9HC29). In words: Agonist activity at human NOD2 receptor expressed in mouse Raw-Blue reporter cells at 10 uM after 48 hrs by SEAP reporter gene assay. The class given is cell-based. Summed up: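 RAW 264.7-derived RAW-Blue cells carrying an NF-κB/AP-1-inducible SEAP reporter, exposed to compounds at 10 μM for 48 h. Colorimetric SEAP read-out at 650 nm. MDP serves as positive control. ANOVA with Dunnett's test versus untreated cells and versus MDP.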

In series [5] the target is T1, Nucleotide-binding oligomerization domain-containing protein 1 (Homo sapiens) (UniProt Q9Y239).
T1 sequence (whole entry): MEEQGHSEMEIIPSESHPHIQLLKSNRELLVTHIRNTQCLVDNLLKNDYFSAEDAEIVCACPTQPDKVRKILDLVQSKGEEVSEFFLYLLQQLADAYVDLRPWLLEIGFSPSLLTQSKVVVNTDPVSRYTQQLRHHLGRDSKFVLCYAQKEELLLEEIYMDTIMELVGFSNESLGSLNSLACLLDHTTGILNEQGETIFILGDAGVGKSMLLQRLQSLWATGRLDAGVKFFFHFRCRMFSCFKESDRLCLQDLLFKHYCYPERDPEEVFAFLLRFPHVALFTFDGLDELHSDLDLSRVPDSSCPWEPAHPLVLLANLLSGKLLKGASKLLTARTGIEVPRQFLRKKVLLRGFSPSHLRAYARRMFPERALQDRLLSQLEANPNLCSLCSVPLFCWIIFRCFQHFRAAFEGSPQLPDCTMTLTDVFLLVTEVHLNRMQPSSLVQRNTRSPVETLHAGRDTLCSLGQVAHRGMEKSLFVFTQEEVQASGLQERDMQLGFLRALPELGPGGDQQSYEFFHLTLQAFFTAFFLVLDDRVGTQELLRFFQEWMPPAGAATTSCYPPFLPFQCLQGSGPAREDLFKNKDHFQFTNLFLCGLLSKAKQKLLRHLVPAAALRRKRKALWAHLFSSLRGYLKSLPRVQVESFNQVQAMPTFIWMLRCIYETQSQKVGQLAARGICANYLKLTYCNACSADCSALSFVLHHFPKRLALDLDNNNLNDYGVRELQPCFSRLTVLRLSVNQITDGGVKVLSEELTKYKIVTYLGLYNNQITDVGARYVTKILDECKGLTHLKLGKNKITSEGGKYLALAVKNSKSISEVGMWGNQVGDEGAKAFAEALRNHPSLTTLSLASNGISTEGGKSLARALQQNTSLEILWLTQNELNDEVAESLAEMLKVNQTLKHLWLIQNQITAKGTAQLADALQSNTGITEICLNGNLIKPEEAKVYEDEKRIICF
Description: Agonist activity at human NOD1 receptor expressed in HEK-Blue reporter cells at 10 uM after 48 hrs by SEAP reporter gene assay. The class given is cell-based. The procedure, abridged:
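HEK293 cells cotransfected with human NOD1 and an NF-κB/AP-1-inducible SEAP reporter, exposed to compounds at 10 μM for 48 h. SEAP is read at 650 nm with QUANTI-Blue. Diaminopimelic acid derivatives serve as NOD1 positive controls. Dunnett's test is used versus untreated cells.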

In series [6] the test system is Mus musculus. In words: Immuno-stimulatory activity in ICR mouse assessed as induction of GM-progenitor cell proliferation in serum at […], sc using liposomal formulation measured after 6 hrs. The class given is functional, organism-based. The procedure, abridged:
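Female ICR mice, 3 months old, four per group, given liposomal preparations sc at 100 nmol per dose in 200 μL. Serum collected 6 h later and added to cultured granulocyte–monocyte progenitors. GM-CFU colonies counted, with serum-free cells as baseline. Dunnett's test is used versus the infusion-solution control.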

Series [7] has as its target NACHT, LRR and PYD domains-containing protein 3 (Homo sapiens, UniProt Q96P20). Description: Agonist activity at NLRP3 in human […] cells assessed as induction of LPS-induced IL-1beta secretion by HEK-Blue reporter cell based assay. The procedure, abridged: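 THP1-Null cells stimulated with compounds; mature IL-1β released is detected with HEK-Blue IL-1β cells through SEAP reporter activity in the supernatant, read colorimetrically with QUANTI-Blue. ATP serves as positive standard. Untreated HEK-Blue IL-1β cells serve as negative control; comparison by ANOVA with Dunnett's test.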

Series [8] concerns Oryctolagus cuniculus. Description: Pyrogenic activity in New Zealand albino rabbit assessed as change in maximum body temperature at 100 nmol/kg, sc using liposomal formulation measured at 30 mins time intervals for 9 to 24 hrs (reference value: 0.2 degC). The class given is toxicity, organism-based. Conditions: in vivo. Summed up:
as §1

In series [9] the test system is Oryctolagus cuniculus. Description: Toxicity in Chinchilla rabbit assessed as necrosis at site of application at 100 nmol/kg, iv using micellar formulation measured up to 2 months post dose. The class given is organism-based. Conditions: in vivo.
Series [10] has as its system Oryctolagus cuniculus. In words: Toxicity in Chinchilla rabbit assessed as behavioral changes at 100 nmol/kg, iv using micellar formulation measured up to 2 months post dose. The class given is organism-based. The conditions noted are these: in vivo.
Series [11] relates to Oryctolagus cuniculus. In words: Toxicity in New Zealand albino rabbit assessed as weight loss at 100 nmol/kg, sc using liposomal formulation measured up to 2 months post dose. The class given is organism-based. Conditions: in vivo.
In series [12] the test system is Oryctolagus cuniculus. In words: Toxicity in New Zealand albino rabbit assessed as skin irritation at 100 nmol/kg, sc using liposomal formulation measured up to 2 months post dose. The conditions noted are these: in vivo. The class given is organism-based.
The subject of series [13] is Oryctolagus cuniculus. In words: Toxicity in New Zealand albino rabbit assessed as necrosis at site of application at 100 nmol/kg, sc using liposomal formulation measured up to 2 months post dose. The class given is organism-based. Conditions: in vivo.
The test system of series [14] is Oryctolagus cuniculus. Description: Toxicity in New Zealand albino rabbit assessed as behavioral changes at 100 nmol/kg, sc using liposomal formulation measured up to 2 months post dose. The class given is organism-based. Conditions: in vivo.
For series [15], the target named is Nucleotide-binding oligomerization domain-containing protein 2 (Homo sapiens) (UniProt Q9HC29). Description: Agonist activity at human NOD2 receptor expressed in mouse Raw-Blue reporter cells at 10 uM after 48 hrs in presence of gefitinib by SEAP reporter gene assay. The class given is cell-based.
For series [16] the target is unchanged. In words: Agonist activity at human NOD2 receptor expressed in mouse Raw-Blue reporter cells at 10 uM after 24 hrs in presence of GSK717 by SEAP reporter gene assay.
Series [17] in a line: Solubility of the compound in ethanol. The class given is physicochemical.
Series [18] can be described thus: Solubility of the compound in DMSO. The class given is physicochemical.
The nature of series [19]: Solubility of the compound in PBS. Conditions: buffer. The class given is physicochemical.
For series [20], the system named is Mus musculus. Description: Adjuvant activity in OspA immunized BALB/c mouse assessed as induction of total Ig antibody production administered id loaded in rOspA proteoliposomes measured 14 days after boost immunization by ELISA. The class given is functional. Summed up: (§2)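 Female BALB/c mice, 6−8 weeks, five per group, immunized id with His-tagged rOspA (endotoxin below 2.5 EU/mg) on metallochelation liposomes (EPC/POPG/DOGS-NTA-Ni/adjuvant 71:19:5:5), 20 μg rOspA per dose; boost 14 days after prime. Pooled sera taken 14 days post-boost, run in duplicate by ELISA on 100 ng/well tag-free rOspA, diluted 1:1000–1:32000; reported as mean OD490 ± SD at 1:8000.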

In series [21] the test system is Oryctolagus cuniculus. Description: Pyrogenic activity in New Zealand albino rabbit assessed as change in maximum body temperature at 25 ug/kg, sc using liposomal formulation measured at 30 mins time intervals for 9 to 24 hrs (reference value: 0.2 degC). The class given is organism-based. Conditions: in vivo, 0.025 mg/kg.
The test system of series [22] is Mus musculus. In words: Adjuvant activity in OspA immunized BALB/c mouse assessed as induction of total IgG1 antibody production administered id loaded in rOspA proteoliposomes measured 14 days after boost immunization by ELISA. The class given is functional. The procedure, abridged:
as §2

The test system of series [23] is Mus musculus. Description: Toxicity in BALB/c mouse assessed as irritation at site of drug application administered id loaded in rOspA proteoliposomes. The conditions noted are these: in vivo, other. Summed up:
(§3)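 Female BALB/c mice immunized id with rOspA metallochelation proteoliposomes carrying the adjuvant, prime and boost 14 days apart; injection sites inspected for irritation or local reactions.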

Series [24] deals with Mus musculus. In words: Toxicity in BALB/c mouse assessed as local reactions at site of drug application administered id loaded in rOspA proteoliposomes. Conditions: in vivo, other. Summed up:
as §3

The test system of series [25] is Mus musculus. In words: Adjuvant activity in OspA immunized BALB/c mouse assessed as induction of total IgG2a antibody production administered id loaded in rOspA proteoliposomes measured 14 days after boost immunization by ELISA. The class given is functional. The procedure, abridged: as §2

Nucleotide-binding oligomerization domain-containing protein 2 (Homo sapiens), sequence (Q9HC29 whole entry, the tested form may be a part): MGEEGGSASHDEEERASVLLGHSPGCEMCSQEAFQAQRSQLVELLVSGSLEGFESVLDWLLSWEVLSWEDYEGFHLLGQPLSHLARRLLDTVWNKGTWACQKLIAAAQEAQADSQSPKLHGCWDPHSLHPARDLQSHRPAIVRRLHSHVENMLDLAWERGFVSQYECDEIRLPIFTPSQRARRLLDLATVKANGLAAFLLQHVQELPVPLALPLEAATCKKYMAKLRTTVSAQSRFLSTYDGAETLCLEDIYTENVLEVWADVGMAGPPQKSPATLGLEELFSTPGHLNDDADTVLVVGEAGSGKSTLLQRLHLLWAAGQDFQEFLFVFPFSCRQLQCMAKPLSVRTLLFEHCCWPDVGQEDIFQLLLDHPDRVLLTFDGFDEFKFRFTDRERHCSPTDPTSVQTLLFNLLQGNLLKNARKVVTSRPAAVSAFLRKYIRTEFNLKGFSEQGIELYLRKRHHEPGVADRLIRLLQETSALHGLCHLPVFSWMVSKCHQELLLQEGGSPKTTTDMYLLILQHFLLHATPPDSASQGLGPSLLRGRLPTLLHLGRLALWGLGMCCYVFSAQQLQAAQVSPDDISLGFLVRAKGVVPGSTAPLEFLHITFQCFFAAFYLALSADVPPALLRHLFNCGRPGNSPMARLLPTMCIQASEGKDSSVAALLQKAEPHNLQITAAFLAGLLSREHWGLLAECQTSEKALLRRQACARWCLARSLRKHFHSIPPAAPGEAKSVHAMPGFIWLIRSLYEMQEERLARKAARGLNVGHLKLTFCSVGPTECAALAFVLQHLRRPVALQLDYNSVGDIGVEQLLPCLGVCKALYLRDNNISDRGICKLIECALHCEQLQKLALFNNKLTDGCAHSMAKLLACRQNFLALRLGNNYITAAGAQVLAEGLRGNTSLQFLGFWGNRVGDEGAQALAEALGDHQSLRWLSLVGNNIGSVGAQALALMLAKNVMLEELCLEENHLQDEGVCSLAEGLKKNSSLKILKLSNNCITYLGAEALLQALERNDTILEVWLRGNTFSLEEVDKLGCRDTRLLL
NACHT, LRR and PYD domains-containing protein 3, sequence (Q96P20 whole entry, the tested form may be a part): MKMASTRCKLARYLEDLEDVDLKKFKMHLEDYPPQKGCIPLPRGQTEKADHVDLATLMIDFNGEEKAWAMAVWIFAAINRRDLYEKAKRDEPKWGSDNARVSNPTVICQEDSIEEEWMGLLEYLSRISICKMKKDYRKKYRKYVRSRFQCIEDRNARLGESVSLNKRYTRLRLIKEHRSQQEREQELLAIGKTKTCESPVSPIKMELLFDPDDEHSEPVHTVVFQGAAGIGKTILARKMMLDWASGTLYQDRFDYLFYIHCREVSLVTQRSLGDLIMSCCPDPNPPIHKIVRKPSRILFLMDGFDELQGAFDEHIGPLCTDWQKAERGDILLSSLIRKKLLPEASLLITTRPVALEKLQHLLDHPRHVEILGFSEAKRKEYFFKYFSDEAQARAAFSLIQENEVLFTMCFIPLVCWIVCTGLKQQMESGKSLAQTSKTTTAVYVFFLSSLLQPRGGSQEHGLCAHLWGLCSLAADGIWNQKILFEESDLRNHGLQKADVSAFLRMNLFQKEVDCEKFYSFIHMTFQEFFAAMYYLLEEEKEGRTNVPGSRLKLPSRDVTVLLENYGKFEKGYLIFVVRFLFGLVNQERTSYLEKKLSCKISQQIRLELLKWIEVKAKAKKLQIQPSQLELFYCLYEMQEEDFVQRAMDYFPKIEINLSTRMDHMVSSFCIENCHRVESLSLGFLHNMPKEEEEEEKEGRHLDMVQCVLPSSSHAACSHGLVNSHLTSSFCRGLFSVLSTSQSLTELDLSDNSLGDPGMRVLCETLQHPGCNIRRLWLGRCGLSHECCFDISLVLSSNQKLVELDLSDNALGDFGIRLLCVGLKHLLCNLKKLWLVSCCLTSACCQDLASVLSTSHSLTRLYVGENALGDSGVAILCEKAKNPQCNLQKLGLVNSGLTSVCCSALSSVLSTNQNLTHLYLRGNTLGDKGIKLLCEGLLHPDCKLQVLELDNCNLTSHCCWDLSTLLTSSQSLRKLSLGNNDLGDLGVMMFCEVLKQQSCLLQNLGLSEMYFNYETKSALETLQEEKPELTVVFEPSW

As to `CCCCCCCCCCCCCCCCCC(=O)NCCCC[C@H](NC(=O)CC[C@@H](NC(=O)[C@H](CC)NC(=O)CO[C@H]1[C@H](O[C@@H]2O[C@H](CO)[C@@H](O)[C@H](O)[C@H]2NC(C)=O)[C@@H](CO)OC(O)[C@@H]1NC(C)=O)C(N)=O)C(=O)O` (stereo partly drawn), the deltaT in series [1] came to 0.5 °C; in [8], 0.4 °C. Further, the Activity entry in [2] is “Non-Toxic”; in [3], “Non-Toxic”; in series [7] it was “Active”; in series [9], “Non-Toxic”; in series [10], “Non-Toxic”; in series [11], “Non-Toxic”. For the same compound, the Activity entry in series [12], in series [13] and in [14] was “Non-Toxic” each time. For the same compound, the result in series [4] and in [6] was Active. Further, the outcome in series [5], in series [15] and in series [16] was inactive.

On to `CCCCCCCCCCCCCCC(CCCCCCCCCCCCCC)C(=O)N[C@H]1[C@H](O[C@H]2[C@H](OCC(=O)N[C@@H](CC)C(=O)N[C@H](CCC(=O)O)C(N)=O)[C@@H](NC(C)=O)C(O)O[C@@H]2CO)O[C@H](CO)[C@@H](O)[C@@H]1O` (stereo partly drawn), for which the figures for the deltaT in series [1] and in [8] were 0.7 °C and 0.5 °C, respectively. Besides, the Activity entry in series [2] was “Non-Toxic”; in series [3] it was “Non-Toxic”; in series [7] it was “Active”; in [9], “Non-Toxic”; in [10], “Non-Toxic”; in series [11], “Non-Toxic”. Besides, the Activity entry in series [12], in series [13] and in series [14] was “Non-Toxic” throughout. Further, in series [4], the outcome was Active. The result in series [5], in [6], in series [15] and in series [16] was inactive. For the same compound, the solubility entry was “Insoluble” in [17], “Soluble” in [18] and “Soluble” in series [19].

As to `CC(=O)N[C@H]1C(O)O[C@H](CO)[C@@H](O)[C@@H]1O[C@H](C)C(=O)N[C@@H](C)C(=O)N[C@H](CCC(=O)O)C(N)=O` (stereo partly drawn) [MURAMYL DIPEPTIDE], the deltaT in series [1] came to 2.9 °C; in series [21], 2.7 °C. The result in series [4], in [6], in series [20] and in series [22] was Active. In addition, the result in series [5], in series [15] and in [16] was inactive. Moreover, the results for the Activity entry in series [7], in series [23] and in [24] were “Active”, “Non-Toxic” and “Non-Toxic”, respectively.

As to `CCCCCCCCCCCCCCC(CCCCCCCCCCCCCC)C(=O)NCCCC[C@H](NC(=O)CC[C@@H](NC(=O)[C@H](CC)NC(=O)CO[C@H]1[C@H](O)[C@@H](CO)OC(O)[C@@H]1NC(C)=O)C(N)=O)C(=O)O` (stereo partly drawn), the deltaT in [1] stood at 0.7 °C; in series [8], 0.6 °C. For the same compound, the Activity entry in series [2] is given as “Non-Toxic”; in series [3] it was “Non-Toxic”; in series [7], “Active”; in series [9], “Non-Toxic”; in series [10], “Non-Toxic”; in series [11] it was “Non-Toxic”. In addition, the Activity result in series [12], in [13], in series [14], in [23] and in [24] was “Non-Toxic” each time. In addition, the outcome in [4], in [6], in series [20], in series [22] and in [25] was Active. The outcome in [5], in series [15] and in [16] was inactive.
